# Screening data as filed in PubChem BioAssay.
# HUVEC inhibit: human endothelial cell proliferation inhibition; 86,000 tested, 1.1% active; viability, % at 10 µM (by protocol); HUVEC proliferation, CellTiter-Glo luminescence, 72 h; hits give low values;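 active = viability at or below 30%; inactive = viability above 30%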;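 also: 100% = median luminescence of DMSO-only cell control wells on each plate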
# HCT116 PTEN-null: growth suppressors of cells with PTEN tumor suppressor deletion | HCT116 PTEN-null viability, CellTiter-Glo, 60 h; hits give low values | viability, % at 10 µM | 140,000 tested, 1.2% active;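 active = viability at or below a set limit, 4 SD under the median of all tested compounds, cut at about 3.7% in these data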;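 also: PTEN knockout HCT116 line with beta catenin targeted HCT116 as companion control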
# bCat KO growth: beta-catenin-lacking colon tumor cell growth suppression; HCT116 beta-catenin knockout viability, CellTiter-Glo, 60 h; hits give low values; viability, % at 10 µM; 140,000 tested, 1.5% active;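 active = viability at or under a set limit, the compound median less 4 SD, cut at about 6% in these data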;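 also: 0% = Hyamine 1622 control at 20 µM and 100% = untreated cell control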
# Fibroblast inh: blocks proliferation of human lung fibroblasts | LL 47 human lung fibroblast viability, ATP luminescence; hits give low values | viability, % at 10 µM | 85,000 tested, 1.1% active | AID 719;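 active = viability at or below 50% in the single dose screen; inactive = viability above 50%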;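 also: compound exposure lasted 72 h before the ATP readout; 100% = median luminescence of untreated cell-only wells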
#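 Test system: LL 47 human lung fibroblasts; Quantity: 1,150 cells/well; Buffer or medium: IMEM plus 15% FBS; Dosing: tenfold compound dosing solution, DMSO at 0.1%; Timing: overnight cell rest, 72 h compound treatment at 37 °C; Detection: ATP-based CellTiter-Glo luminescent readout; Read-out basis: viability percentage against median untreated-cell control; Controls: cell-only wells, no compound.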
# H69AR inhibit: blocks growth of human H69AR lung tumor cells; H69AR lung tumor viability, ATP luminescence, 72 h; hits give low values; viability, % at 10 µM; 85,000 tested, 6% active; AID 598;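 active = viability at or below 40%; inactive = viability above 40%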;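 also: multidrug resistant small cell line overexpressing MRP-1 efflux transporter; 100% = mean luminescence of untreated control wells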
# An asterisk follows results filed as active; / = no result shown. Shown is part of a subset that was picked to be rich in hits.
SMILES,HUVEC inhibit,HCT116 PTEN-null,bCat KO growth,Fibroblast inh,H69AR inhibit
Cc1ccsc1C1NC(=O)c2c(sc3c2CCCC3)N1 (stereo not drawn),/,86,80,/,/
O=C(OCn1ncc(Cl)c(Cl)c1=O)c1ccc(F)cc1,/,0.5*,0.8*,/,/
CC(=O)CSc1nc(C(F)(F)F)cc(=O)n1-c1ccccc1,/,86,100,/,/
CCCCCC(=O)Nc1nc2ccccc2[nH]1,86,46,51,84,31*
CC(=O)Nc1ccc(S(=O)(=O)N2CCN(c3ccccn3)CC2)cc1,97,100,89,99,83
COCCN(CCOC)C(=O)C12CCC(C)(C(=O)C1)C2(C)C (stereo not drawn),102,104,101,101,99
O=C(CSc1nnc(-c2ccco2)n1-c1ccccc1)N1CCc2ccccc21,88,/,/,102,78
Cc1ccc(S(=O)(=O)Nc2cccc3cccnc23)cc1,46,1.6*,1.6*,5.8*,1.9*
Cc1cc(C)c2oc(-c3cccc(NC(=O)c4ccc(F)cc4)c3)nc2c1,40,99,89,99,17*
Cc1ccc(C(=O)c2ccccc2C(=O)OCC(=O)Nc2cccc([N+](=O)[O-])c2)cc1,/,73,71,/,/
C=CCn1nc([N+](=O)[O-])nc1Sc1cccc2cccnc12,/,1.8*,2.1*,/,/
CCCCNc1ncnc2c1cnn2-c1ccccc1,72,23,15,68,13*
COc1ccccc1/C=C(/C(=O)OCC(=O)Nc1ccc(N(C)C)cc1)c1ccccc1,/,96,94,/,/
COc1ccc(N(CC(=O)Nc2ccc3c(c2)OCO3)S(=O)(=O)c2ccccc2)c(OC)c1,75,69,82,96,80
COC(=O)Nc1ccc(S(=O)(=O)N2CCCc3ccccc32)cc1,51,15,14,53,18*
O=C(c1ccccc1)c1nc[nH]c1C(=O)Nc1ccccn1,116,127,110,108,60
COc1cccc(N2CCN(C(=O)c3ccc(N4C(=O)NC5CC4(C)Oc4ccccc45)cc3)CC2)c1 (stereo not drawn),89,82,92,91,91
CC(C)C(=O)NC(c1ccccc1)c1cc([N+](=O)[O-])c2cccnc2c1O (stereo not drawn),/,7,4.1*,/,/
CCOC(=O)CS(=O)(=O)c1nc(-c2ccccc2)cc(C(F)(F)F)n1,12*,95,93,3.8*,1.6*
COC(=O)c1cccc(NS(=O)(=O)c2cccs2)c1C,92,85,84,92,105
CCOc1ccc(NCc2nnc(SCC(=O)Nc3nc(-c4ccccc4)cs3)n2-c2ccccc2)cc1,/,1.0*,1.3*,/,/
O=C(NC(c1ccccc1)c1c(O)ccc2ccccc12)c1ccccc1Cl (stereo not drawn),/,87,82,/,/
CC(=O)Nc1ccc(NC2=Nc3ccccc3N3C2=Nc2c(c(C)nn2-c2ccccc2)C3c2ccccc2)cc1 (stereo not drawn),76,27,22,33*,67
O=C(NCC1CCCO1)c1c(O)c2cccc3c2n(c1=O)CCC3 (stereo not drawn),/,90,90,/,/
O=C1C2C3C=CC(CO)(O3)C2C(=O)N1c1ccccc1-c1ccccc1 (stereo not drawn),78,107,93,8.3*,3.9*
SMILES,HUVEC inhibit,HCT116 PTEN-null,bCat KO growth,Fibroblast inh,H69AR inhibit
O=C(Cn1cnc([N+](=O)[O-])c1)Nc1cc(Oc2ccc(Cl)cc2Cl)cc([N+](=O)[O-])c1,42,5,8,93,9.9*
CC(C)OC(=O)CSc1ncnc2c1cnn2-c1ccccc1,110,94,87,88,91
O=C(OCn1ncc(Cl)c(Cl)c1=O)c1ccccc1Cl,/,7,3.9*,/,/
COc1ccc(C(=O)NC(Cc2ccccc2)c2ccc3c(c2)OCCCO3)cc1 (stereo not drawn),/,90,95,/,/
Cc1cc(=O)n2ncnc2n1COCCO,104,101,98,104,98
O=C1C2C3C=CC(C3)C2C(=O)N1c1cccc(-c2nc3ccccc3o2)c1 (stereo not drawn),99,101,90,110,99
COc1ccc(NC(=O)c2cccs2)cc1OC,97,81,103,106,107
CC(C)OCCCNCC(O)c1ccccc1 (stereo not drawn),/,87,92,/,/
Cc1ccc(C2=NN(C(=O)CCl)C(c3cccs3)C2)o1 (stereo not drawn),/,2.1*,3.6*,/,/
CCc1cc2c(=O)n(Cc3ccco3)c(SCc3c(C)noc3C)nc2s1,56,22,24,49*,13*
COc1ccc(CN2C(=O)c3ccccc3C2=O)cc1C(=O)OCC(=O)NC1CCCCC1,/,105,103,/,/
O=c1[nH]c2cc3c(cc2cc1C(c1nnnn1Cc1ccccc1)N1CCN2CCCC2C1)OCCO3 (stereo not drawn),95,98,99,97,88
Cc1nn(Cc2c(Cl)cccc2Cl)c(C)c1NC(=O)c1cc(C(C)C)on1,72,30,64,35*,7.7*
COc1ccc(/C=N/NC(=O)CCSc2nc3ccccc3s2)cc1OC,/,82,88,/,/
COc1ccc(Cl)cc1NC(=O)CN1C(=O)CCS(=O)(=O)c2ccccc21,101,83,85,101,29*
CCOc1ccc(-c2noc(-c3ccncc3)n2)cc1OCC,110,97,111,103,68
O=C(CSc1nnc(-c2ccco2)n1CC1CCCO1)c1ccc(F)cc1 (stereo not drawn),99,94,93,104,73
COc1ccc(/C=C/C(=O)Nc2ccc(OC)nc2)cc1,/,77,70,/,/
CCOC(=O)c1sc(=NC(=O)c2cc(OC)c(OC)c(OC)c2)n(C)c1C,92,13,22,97,11*
COc1ccc(OC)c(NC(=O)C2CCN(Cc3cnn(-c4ccccc4)c3-n3cccc3)CC2)c1,76,75,73,95,59
Cc1ccc(OC(F)F)c(NC(=O)Nc2cccc(C(F)(F)F)c2)c1,43,17,23,35*,2.4*
COc1ccc(CN(C(=O)CO/N=C/c2ccccc2)c2ccccc2C(=O)O)cc1,/,103,92,/,/
CCC1CCCCN1c1nc(-c2cccc(OC)c2O)nc2ccccc12 (stereo not drawn),73,69,78,95,74
c1ccc(-c2nnc3sc(-c4cc5ccccc5o4)nn23)cc1,65,108,99,111,32*
COCCCN(C(C)=O)c1nc(-c2ccc(OC)cc2)cs1,63,63,63,72,15*
CC1CCN(c2nc3c(c(=O)[nH]c(=O)n3C)n2CCSc2nc3ccccc3o2)CC1,85,95,102,109,70
COC(=O)c1ccc(Oc2c(C)oc3cc(OCc4cnn(-c5ccccc5)c4)ccc3c2=O)cc1,/,95,94,/,/
COc1ccc(NS(=O)(=O)c2c(C)cc(C)cc2C)cc1,91,81,74,101,16*
c1cncc(-c2nc3ccccn3c2Nc2ccc3c(c2)OCCO3)c1,83,82,86,93,90
CC(C)(C)C1CC=C2C(C#N)=C(N)C(C#N)(C#N)C(c3cccs3)C2C1 (stereo not drawn),2.1*,/,/,88,65
